Converted amounts (≈) assume the structure as drawn. The source made the active and inactive calls. The rule behind the calls is not given here.
Key:
[1] = target: T1, Glucose-dependent insulinotropic receptor (Homo sapiens, UniProt Q8TDV5); experiment: (§1) Agonist activity at human GPR119 expressed in HEK293 cells assessed as increase in cAMP level after 30 mins by LANCE assay; type: functional, cell-based
T1 sequence (Q8TDV5 whole entry): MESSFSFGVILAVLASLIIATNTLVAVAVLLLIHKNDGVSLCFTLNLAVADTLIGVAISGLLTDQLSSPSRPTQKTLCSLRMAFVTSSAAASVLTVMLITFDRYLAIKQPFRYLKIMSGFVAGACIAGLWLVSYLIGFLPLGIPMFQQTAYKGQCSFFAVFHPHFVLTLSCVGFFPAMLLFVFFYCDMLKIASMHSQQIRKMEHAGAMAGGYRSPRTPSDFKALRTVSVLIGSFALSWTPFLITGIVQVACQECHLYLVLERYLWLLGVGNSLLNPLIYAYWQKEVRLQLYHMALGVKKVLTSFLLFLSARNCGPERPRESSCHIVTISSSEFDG

[2] = target: T2, Glucose-dependent insulinotropic receptor (Homo sapiens) (UniProt Q8TDV5); experiment: as §1; type: functional, cell-based
T2 sequence (whole entry): T1 sequence (Q8TDV5 whole entry)

[3] = target: T3, Glucose-dependent insulinotropic receptor (Mus musculus, UniProt Q7TQP3); experiment: (§2) Agonist activity at mouse GPR119 assessed as increase in cAMP level; type: functional
T3 sequence (Q7TQP3 whole entry): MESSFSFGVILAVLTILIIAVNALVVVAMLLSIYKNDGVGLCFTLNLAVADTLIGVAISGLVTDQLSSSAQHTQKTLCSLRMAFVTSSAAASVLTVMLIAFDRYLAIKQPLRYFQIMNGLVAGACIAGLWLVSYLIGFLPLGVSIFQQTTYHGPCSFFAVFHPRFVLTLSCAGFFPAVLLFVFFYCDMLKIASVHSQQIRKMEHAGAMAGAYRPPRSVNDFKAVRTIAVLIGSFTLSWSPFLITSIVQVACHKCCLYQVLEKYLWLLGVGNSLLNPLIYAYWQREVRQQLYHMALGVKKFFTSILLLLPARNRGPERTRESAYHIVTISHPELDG

[4] = target: T4, Glucose-dependent insulinotropic receptor (Mus musculus) (UniProt Q7TQP3); experiment: as §2; type: functional
T4 sequence (whole entry): T3 sequence (Q7TQP3 whole entry)

Mus musculus [5] = experiment: Antidiabetic activity in C57Bl/6NCrl mouse assessed as increase in plasma GLP1 (7 to 36) amide levels at 3 mg/kg, po administered via gavage pretreated followed by glucose-challenge measured after 10 mins; type: functional, organism-based
Rattus norvegicus = experiment: Antidiabetic activity in Sprague-Dawley rat assessed as reduction in glucose excursion at 1 mg/kg, po pretreated followed by glucose challenge measured after 10 to 30 mins by OGTT; type: functional, organism-based
In short: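 Sprague-Dawley rats underwent an oral glucose tolerance test with glucose excursion measured. Sitagliptin was dosed at 1 mpk and agonist at 3 mpk, alone or co-administered.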

Mus musculus [6] = experiment: Glucose lowering effect in C57Bl/6NCrl mouse assessed as reduction in glucose level at 3 mg/kg, po administered via gavage pretreated for 30 mins followed by glucose-challenge measured after 20 mins by OGTT relative to control; type: functional
In short: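 Overnight-fasted mice got compound or vehicle orally at 3 to 10 mg/kg. Glucose (3 g/kg po) was given 30 min post-dose. Blood glucose was read by hand-held glucometer before dosing, before glucose and 20 min after glucose. Glucose lowering (%) = [(1 − 20 min glucose of treated / 20 min glucose of vehicle) × 100].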

[7] = Protein binding in human plasma at 10 uM; type: ADME, cell-free; conditions: read-out: PPB (converted)
[8] = Protein binding in mouse plasma at 10 uM; type: ADME, cell-free; conditions: read-out: PPB (converted)
[9] = Solubility of the compound at pH 7.4; type: physicochemical; conditions: buffer

| SMILES | EC50 [1] [µM] | %max [2] [%] | EC50 [3] [µM] | %max [4] [%] | fraction unbound at 10 µM [7] | fraction unbound at 10 µM [8] | solubility [9] [µM] | Activity (Mus musculus [5]) | Activity (Rattus norvegicus) | Activity (Mus musculus [6]) |
| --- | --- | --- | --- | --- | --- | --- | --- | --- | --- | --- |
| N[C@@H](CC(=O)N1CCn2c(nnc2C(F)(F)F)C1)Cc1cc(F)c(F)cc1F |  |  |  |  |  |  |  | Active | Active |  |
| CC1(OC(=O)N2CC3COCC(C2)C3Oc2ncnc(Nc3cccnc3Cl)c2F)CC1 (stereo unspecified) | 0.017 | 63 | 0.058 | 84 |  |  |  |  |  | 26% |
| N#Cc1ccc(Oc2ncnc(OC3C4COCC3CN(c3ncc(F)cn3)C4)c2C2CC2)c(Cl)c1 (stereo unspecified) | 0.212 | 56 | 0.248 | 100 |  |  |  |  |  |  |
| CC1(COC(=O)N2CC3COCC(C2)C3Oc2ncnc(Nc3ccc(C#N)cc3Cl)c2F)COC1 (stereo unspecified) | 0.188 | 41 | 0.516 | 46 |  |  |  |  |  |  |
| COc1c(Nc2ccc(S(C)(=O)=O)cc2F)ncnc1OC1C[C@@H]2COC[C@@H](C1)N2C(=O)OC1(C)CC1 (stereo partly specified) | 0.097 | 73 | 0.000427 | 79 | 0.145 | 0.081 | 17 (≈ 9.12 µg/mL) |  |  |  |
| CC1(OC(=O)N2CC3COCC(C2)C3Oc2ncnc(Nc3ccc(-n4cncn4)cc3F)c2F)CC1 (stereo unspecified) | 0.019 | 73 | 0.278 | 83 |  |  |  |  |  | 27% |
| Cc1c(Nc2ccc(C#N)cc2Cl)ncnc1OC1C[C@@H]2CC[C@@H](C1)N2S(=O)(=O)C1CC1 (stereo partly specified) |  |  |  |  | 0.001 | 0.007 | 0.17 (≈ 0.0806 µg/mL) |  |  |  |
| CC1(OC(=O)N2CC3COCC(C2)C3Oc2ncnc(Oc3ccccc3F)c2F)CC1 (stereo unspecified) | 0.026 | 114 | 0.075 | 136 |  |  |  |  |  | 20% |
| CC1(OC(=O)N2CC3COCC(C2)C3Oc2ncnc(Nc3ccc(F)cc3F)c2F)CC1 (stereo unspecified) | 0.015 | 94 | 0.044 | 73 |  |  |  |  |  | 27% |
| COCC1(OC(=O)N2CC3COCC(C2)C3Oc2ncnc(Nc3ccc(C#N)cc3F)c2F)CC1 (stereo unspecified) | 0.049 | 62 | 0.312 | 70 |  |  |  |  |  |  |

The next lines start with results.

| EC50 [1] [µM] | %max [2] [%] | EC50 [3] [µM] | %max [4] [%] | fraction unbound at 10 µM [7] | fraction unbound at 10 µM [8] | solubility [9] [µM] | SMILES | Activity (Mus musculus [5]) | Activity (Rattus norvegicus) | Activity (Mus musculus [6]) |
| --- | --- | --- | --- | --- | --- | --- | --- | --- | --- | --- |
| 0.01 | 51 | 0.06 | 60 |  |  |  | N#Cc1ccc(Nc2ncnc(OC3C4COCC3CN(C(=O)OC3CCC3)C4)c2F)c(Cl)c1 (stereo unspecified) |  |  |  |
| 0.0026 | 81 | 0.021 | 44 |  |  |  | CC(C)COC(=O)N1[C@H]2CC[C@H]1CC(Oc1ncnc(Nc3ccc(C#N)cc3Cl)c1F)C2 (stereo partly specified) |  |  | inactive |
| 0.013 | 78 | 0.113 | 108 |  |  |  | CC1(OC(=O)N2C[C@H]3COC[C@@H](C2)[C@@H]3Oc2ncnc(Nc3c(F)cccc3F)c2F)CC1 |  |  | 31% |
| 0.006 | 89 | 0.043 | 90 |  |  |  | CCC1(OC(=O)N2CC3COCC(C2)C3Oc2ncnc(Nc3ccc(C#N)cc3F)c2F)CC1 (stereo unspecified) |  |  |  |
| 0.0035 | 79 | 0.067 | 42 |  |  |  | CC1(OC(=O)N2[C@H]3CC[C@H]2CC(Oc2ncnc(Nc4ccc(C#N)cc4Cl)c2F)C3)CC1 (stereo partly specified) |  |  | 17% |
| 0.01 | 59 | 0.06 | 88 |  |  |  | CC1(OC(=O)N2CC3COCC(C2)C3Oc2ncnc(Nc3ccc(C#N)cc3Cl)c2F)CCC1 (stereo unspecified) |  |  |  |
| 0.0051 | 77 | 0.042 | 18 |  |  |  | CC1(OC(=O)N2[C@H]3CC[C@H]2CC(Oc2ncnc(Nc4ccc(C#N)cc4Cl)c2F)C3)CCC1 (stereo partly specified) |  |  | inactive |
| 0.008 | 87 | 0.046 | 29 |  |  |  | CC(C)OC(=O)N1[C@H]2CC[C@H]1CC(Oc1ncnc(Nc3ccc(C#N)cc3Cl)c1F)C2 (stereo partly specified) |  |  | inactive |
| 0.006 | 78 | 0.025 | 76 |  |  |  | CC1(OC(=O)N2C[C@H]3COC[C@@H](C2)[C@@H]3Oc2ncnc(Nc3ccccc3F)c2F)CC1 |  |  | 21% |
